# Measured values from different studies.
# Observed: cell growth or viability
Compound,cell line,method,tested at,time,quantity,result
CC(C)=CCC[C@](C)(O)[C@H]1CC[C@]2(C)[C@@H]1[C@H](O)C[C@@H]1[C@@]3(C)CC[C@H](O[C@@H]4O[C@H](CO)[C@@H](O)[C@H](O)[C@H]4O[C@@H]4O[C@H](CO)[C@@H](O)[C@H](O)[C@H]4O)C(C)(C)[C@@H]3CC[C@]12C,NCI-H358,MTT,,72 h,IC20,> 100000 nM
COC(=O)c1c(C)ncn1CC(c1cn(C)c2ccccc12)c1cn(C)c2ccccc12,HaCaT,MTS,20 µM,24 h,inhibition,12.6%
COc1cc(-c2ccc(-c3ccc(C(=N)N)nc3)s2)cc(OC)c1OC,SNB-19,SRB,,,GI50,4730 nM
CCCCc1nc(Cl)c(CO)n1Cc1ccc(-c2ccccc2-c2nn[nH]n2)cc1,WI-38,MTT,,72 h,EC50,9000 nM
CCOC(=O)c1cn(CC(c2cn(C)c3ccc(C)cc23)c2cn(C)c3ccc(C)cc23)c(C)c1C(=O)OC,HaCaT,MTS,20 µM,24 h,inhibition,9.5%
Cc1cc(C)cc(COc2cc3c(cc2OCc2cc(C)cc(C)c2)[C@H]2C[C@](O)(Cc4cn(Cc5cc(C(F)(F)F)cc(C(F)(F)F)c5)nn4)C[C@H](C)N2CC3)c1,ASPC1,MTT,,,IC50,836 nM
CC(C)C[C@H](NC(=O)[C@H](Cc1ccccc1)NC(=O)c1cnccn1)B(O)O,HEC-1-A,ATP luminescence,,,IC50,17 nM
C[C@@H](Oc1cc(-c2cnn(C3CCNCC3)c2)cnc1N)c1c(Cl)ccc(F)c1Cl,KARPAS-299,MTT,0.008 µg/mL,72 h,inhibition,27.5%
Cc1cc(C)cc(COc2cc3c(cc2OCc2cc(C)cc(C)c2)C2CC(O)(Cc4cn(CCCCCCNc5ccc6c(c5)C(=O)N(C5CCC(=O)NC5=O)C6=O)nn4)CC(C)N2CC3)c1 (stereo not shown),ASPC1,MTT,,,IC50,1230 nM
CCCCCCCCCCCCCCCCOP(=O)([O-])OCC[N+](C)(C)C,HaCaT,MTS,20 µM,24 h,inhibition,45.5%
Cc1cc(C)cc(COc2cc3c(cc2OCc2cc(C)cc(C)c2)[C@H]2C[C@](O)(Cc4cn(Cc5ccc(Cl)c(Cl)c5)nn4)C[C@H](C)N2CC3)c1,ASPC1,MTT,,,IC50,606 nM
Cc1cc(Nc2ncc(Cl)c(Nc3ccccc3S(=O)(=O)C(C)C)n2)c(OC(C)C)cc1C1CCNCC1,KARPAS-299,MTT,0.55556 µg/mL,72 h,inhibition,73.4%
Cc1cc(C)cc(COc2cc3c(cc2OCc2cc(C)cc(C)c2)C2CC(O)(Cc4cn(CCOCCOCCOCCNC(=O)CNc5cccc6c5C(=O)N(C5CCC(=O)NC5=O)C6=O)nn4)CC(C)N2CC3)c1 (stereo not shown),ASPC1,MTT,,,IC50,3210 nM
COc1ccc(-c2ccc(-c3ccc(C(=N)N)nc3)s2)cc1,SNB-19,SRB,,,GI50,1720 nM
COc1cc(Nc2nccc(-c3cnn4nc(OC)ccc34)n2)cc(C(F)(F)F)c1,HCC1569,ATP luminescence,,,IC50,> 3000 nM
COc1cccc(Oc2ccccc2NC(=O)CNC(=O)c2cccc3ccccc23)c1,SNB-19,SRB,,48 h,GI50,617 nM
Cc1cc(C)cc(COc2cc3c(cc2OCc2cc(C)cc(C)c2)[C@H]2C[C@](O)(Cc4cn(CC56CC7CC(CC(C7)C5)C6)nn4)C[C@H](C)N2CC3)c1,ASPC1,MTT,,,IC50,516 nM
Cc1cn(CC(c2cn(C)c3ccccc23)c2cn(C)c3ccccc23)nn1,HaCaT,MTS,20 µM,24 h,inhibition,9.6%
Cc1cc(C)cc(COc2cc3c(cc2OCc2cc(C)cc(C)c2)C2CC(O)(Cc4cn(CCOCCOCCOCCNC(=O)CNc5ccc6c(c5)C(=O)N(C5CCC(=O)NC5=O)C6=O)nn4)CC(C)N2CC3)c1 (stereo not shown),ASPC1,MTT,,,IC50,> 5000 nM
COC(=O)c1c(C)ncn1CC(c1c[nH]c2ccccc12)c1c[nH]c2ccccc12,HaCaT,MTS,20 µM,24 h,inhibition,9.7%
Cc1cc(C)cc(COc2cc3c(cc2OCc2cc(C)cc(C)c2)[C@H]2C[C@](O)(Cc4cn(CCOCCOCCOCCNC(=O)[C@@H](CC(C)C)NC(=O)[C@@H](O)[C@H](N)Cc5ccccc5)nn4)C[C@H](C)N2CC3)c1,ASPC1,MTT,,,IC50,630 nM
COC(C)(C)CCC[C@](C)(O)[C@H]1CC[C@]2(C)[C@@H]1[C@H](O)C[C@@H]1[C@@]3(C)CC[C@H](O)C(C)(C)[C@@H]3CC[C@]12C,NCI-H358,MTT,,72 h,IC20,4480 nM
